ChEMBL document CHEMBL3992509, “Discovery of a Highly Potent, Selective, and Metabolically Stable Inhibitor of Receptor-Interacting Protein 1 (RIP1) for the Treatment of Systemic Inflammatory Response Syndrome” (J Med Chem, 2017)
Activity calls are given as the source filed them. No cut-off for these calls is given here.

Legend:
[1] = Apparent permeability from basolateral to apical side in MDCK cells harboring MDR1; type: ADME, cell-based, Canis lupus familiaris; settings: dog
Summary of the method: (§1)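 Permeability measured in MDCK-MDR1 cell monolayers in both directions, apical-to-basolateral and basolateral-to-apical; efflux ratio derived from the two Papp values.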

[2] = Bioavailability in C57BL/6J mouse at 10 mg/kg, ip by LC-MS/MS analysis; type: ADME, organism-based; settings: in vivo
Summary of the method: (§2)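 C57BL/6 mice (n = 3) dosed IV, IP or PO; blood sampled by eye puncture at various time points; plasma levels by LC-MS/MS; parameters from individual animal data by non-compartmental analysis.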

Cytochrome P450 1A2 = target: T1, Cytochrome P450 1A2 (Homo sapiens, UniProt P05177); assay: Inhibition of CYP1A2 (unknown origin); type: ADME
T1 sequence (P05177 whole entry): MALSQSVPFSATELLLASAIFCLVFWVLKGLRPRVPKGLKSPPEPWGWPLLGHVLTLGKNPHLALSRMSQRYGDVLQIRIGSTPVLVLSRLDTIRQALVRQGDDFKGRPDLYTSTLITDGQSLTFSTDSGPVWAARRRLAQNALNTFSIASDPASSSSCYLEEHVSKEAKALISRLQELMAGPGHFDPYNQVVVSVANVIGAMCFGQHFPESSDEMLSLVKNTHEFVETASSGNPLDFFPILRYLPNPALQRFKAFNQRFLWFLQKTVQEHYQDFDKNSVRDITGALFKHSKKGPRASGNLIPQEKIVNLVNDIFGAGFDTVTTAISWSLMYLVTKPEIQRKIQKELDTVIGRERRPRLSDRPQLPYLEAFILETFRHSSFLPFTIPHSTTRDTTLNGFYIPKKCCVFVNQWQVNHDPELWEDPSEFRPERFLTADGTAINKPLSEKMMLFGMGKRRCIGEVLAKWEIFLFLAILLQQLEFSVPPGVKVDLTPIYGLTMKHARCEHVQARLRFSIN

Mus musculus [3] = assay: Protection against TNFalpha-induced multiorgan damage in C57BL/6J mouse assessed as blood urea nitrogen level at 0.3 to 3 mg/kg, ip pretreated for 17 mins followed by TNFalpha injection and subsequent compound treatment once in every 12 hrs measured 24 hrs post TNFalpha injection; type: functional, organism-based
Summary of the method: (§3)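 C57BL/6 mice given 4 μg mTNFα (~0.18 mg/kg) IV. Compound 0.3, 1, 3 mg/kg IP 17 min before and then every 12 h; vehicle controls. Blood taken 12 h and 24 h after TNFα. Assays: IL-6 and IL-1β; serum LDH, CK, AST, creatinine, BUN, amylase.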

Mus musculus [4] = assay: Protection against TNFalpha-induced multiorgan damage in C57BL/6J mouse assessed as serum LDH level at 0.3 to 3 mg/kg, ip pretreated for 17 mins followed by TNFalpha injection and subsequent compound treatment once in every 12 hrs measured 24 hrs post TNFalpha injection; type: functional, organism-based; summary of the method: as §3
[5] = Intrinsic clearance in mouse liver microsomes assessed per mg protein in presence of NADPH by LC-MS/MS analysis; type: ADME, microsome; settings: read-out: CLH
Mus musculus [6] = assay: Protection against TNFalpha-induced multiorgan damage in C57BL/6J mouse assessed as inhibition of TNFalpha-induced increase in IL-6 level at 0.3 to 3 mg/kg, ip pretreated for 17 mins followed by TNFalpha injection and subsequent compound treatment once in every 12 hrs measured after 12 hrs; type: functional, organism-based; summary of the method: as §3
[7] = Apparent permeability from apical to basolateral side in MDCK cells harboring MDR1; type: ADME, cell-based, Canis lupus familiaris; settings: dog; summary of the method: as §1
[8] = Intrinsic clearance in human liver microsomes assessed per mg protein in presence of NADPH by LC-MS/MS analysis; type: ADME, microsome; settings: read-out: CLH
Cytochrome P450 3A4 = Cytochrome P450 3A4 (Homo sapiens, UniProt P08684); assay: Inhibition of CYP3A4 (unknown origin); type: ADME
Chain of Cytochrome P450 3A4 (P08684 whole entry): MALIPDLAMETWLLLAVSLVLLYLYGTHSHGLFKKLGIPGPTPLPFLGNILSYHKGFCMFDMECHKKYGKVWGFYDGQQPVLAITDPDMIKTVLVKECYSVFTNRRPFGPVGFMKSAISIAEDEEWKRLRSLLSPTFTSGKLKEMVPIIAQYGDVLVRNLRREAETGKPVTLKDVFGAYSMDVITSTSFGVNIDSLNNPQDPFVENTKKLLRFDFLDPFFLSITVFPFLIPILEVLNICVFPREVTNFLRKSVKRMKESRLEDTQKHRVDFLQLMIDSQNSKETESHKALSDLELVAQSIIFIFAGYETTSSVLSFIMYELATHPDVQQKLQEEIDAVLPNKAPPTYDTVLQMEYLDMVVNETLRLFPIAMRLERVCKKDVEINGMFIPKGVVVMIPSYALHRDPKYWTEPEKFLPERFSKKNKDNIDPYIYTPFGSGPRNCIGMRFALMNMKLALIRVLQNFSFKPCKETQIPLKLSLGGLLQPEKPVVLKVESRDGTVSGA

[9] = Half life in human liver microsomes in presence of NADPH by LC-MS/MS analysis; type: ADME, microsome
[10] = target: T2, Receptor-interacting serine/threonine-protein kinase 1 (Homo sapiens) (UniProt Q13546); assay: Inhibition of TNFalpha/z-VAD-FMK-induced RIP1 phosphorylation in human HT-29 cells by Western blot method; type: cell-based
T2 sequence (whole entry): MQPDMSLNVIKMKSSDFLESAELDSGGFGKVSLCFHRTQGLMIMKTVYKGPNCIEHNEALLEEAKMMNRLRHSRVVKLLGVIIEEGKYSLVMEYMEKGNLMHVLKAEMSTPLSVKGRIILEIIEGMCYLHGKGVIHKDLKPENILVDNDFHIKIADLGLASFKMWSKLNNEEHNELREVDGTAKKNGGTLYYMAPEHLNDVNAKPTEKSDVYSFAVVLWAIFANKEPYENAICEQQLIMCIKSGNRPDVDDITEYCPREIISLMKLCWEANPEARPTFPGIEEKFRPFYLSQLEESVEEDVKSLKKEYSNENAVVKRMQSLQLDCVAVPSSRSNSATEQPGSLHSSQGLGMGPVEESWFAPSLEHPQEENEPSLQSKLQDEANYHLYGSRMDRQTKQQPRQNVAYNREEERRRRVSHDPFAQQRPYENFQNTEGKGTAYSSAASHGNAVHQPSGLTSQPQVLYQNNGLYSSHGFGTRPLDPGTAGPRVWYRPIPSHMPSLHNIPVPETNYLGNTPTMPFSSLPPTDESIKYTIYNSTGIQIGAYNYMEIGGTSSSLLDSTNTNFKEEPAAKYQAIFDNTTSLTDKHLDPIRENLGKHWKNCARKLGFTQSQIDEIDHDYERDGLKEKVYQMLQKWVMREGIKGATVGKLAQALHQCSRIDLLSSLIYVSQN

Mus musculus [11] = assay: Protection against TNFalpha-induced multiorgan damage in C57BL/6J mouse assessed as serum creatinine level at 0.3 to 3 mg/kg, ip pretreated for 17 mins followed by TNFalpha injection and subsequent compound treatment once in every 12 hrs measured 24 hrs post TNFalpha injection; type: functional, organism-based; summary of the method: as §3
[12] = Oral bioavailability in C57BL/6J mouse at 10 mg/kg by LC-MS/MS analysis; type: ADME, organism-based; settings: in vivo; summary of the method: as §2
Mus musculus [13] = assay: Protection against TNFalpha-induced multiorgan damage in C57BL/6J mouse assessed as serum CK-MB level at 0.3 to 3 mg/kg, ip pretreated for 17 mins followed by TNFalpha injection and subsequent compound treatment once in every 12 hrs measured 24 hrs post TNFalpha injection; type: functional, organism-based; summary of the method: as §3
Mus musculus [14] = assay: Protection against TNFalpha-induced multiorgan damage in C57BL/6J mouse assessed as inhibition of TNFalpha-induced increase in IL-1beta level at 0.3 to 3 mg/kg, ip pretreated for 17 mins followed by TNFalpha injection and subsequent compound treatment once in every 12 hrs measured after 12 hrs; type: functional, organism-based; summary of the method: as §3
Mus musculus [15] = assay: (§4) Protection against TNFalpha-induced spleen damage in C57BL/6J mouse assessed as reduction in immune cell infiltration at 0.3 to 3 mg/kg, ip pretreated for 17 mins followed by TNFalpha injection and subsequent compound treatment once in every 12 hrs measured 24 hrs post TNFalpha injection by hematoxylin and eosin staining based assay; type: functional, organism-based
Summary of the method: (§5)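 Mice given mTNFα IV; compound 0.3, 1, 3 mg/kg IP 17 min before and every 12 h. Killed 24 h post-TNFα. Organs fixed 24 h in 10% neutral buffered formalin, paraffin-embedded, 5-μm sections, H&E stained; ×200, at least three mice each.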

Mus musculus [16] = assay: as §4, with “thymus” for “spleen”; type: functional, organism-based; summary of the method: as §5

CCC(C)(C)C(=O)N(O)Cc1ccccc1
Papp B→A [1]: > 30 ×10⁻⁶ cm/s | bioavailability [2]: 100% | IC50 (Cytochrome P450 1A2): > 50 µM | Activity (Mus musculus [3]): Active | Activity (Mus musculus [4]): Active | microsomal CLint [5]: 19.5 µL/min/mg | inhibition (Mus musculus [6]): Active | Papp A→B [7]: > 30 ×10⁻⁶ cm/s | microsomal CLint [8]: 5.4 µL/min/mg | IC50 (Cytochrome P450 3A4): > 3.5 µM | half-life [9]: 2.13 h | inhibition [10]: Active | Activity (Mus musculus [11]): Active | bioavailability [12]: 22% | Activity (Mus musculus [13]): Active | inhibition (Mus musculus [14]): Active | Activity (Mus musculus [15]): Active | Activity (Mus musculus [16]): Active
